Drawing on PubChem BioAssay AID588734 (Vanderbilt Specialized Chemistry Center, 2011), this text covers Emax and fold shift for two molecules.

Activity calls are given as the source filed them.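 How the source made its calls: active means compound moving the glutamate curve by at least twofold either way, or glutamate peak under 75% or over 125%; inactive means the rest.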

By Emax is commonly meant the size of the effect at its maximum, as opposed to the concentration needed.

This test deals with Metabotropic glutamate receptor 4 (Rattus norvegicus) (UniProt P31423). The test can be described thus: rat mGlu4 allosteric modulation, glutamate curve shift, profiling panel, selectivity assay for mGlu5 PAM project, thallium flux, HEK/GIRK cells (AID 588734). The conditions noted are these: glutamate CRC shift, at 10 µM; Emax: measured here: glutamate max response with compound. An outline of the steps:
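System: HEK/GIRK cells with rat mGlu4; incubation: dye loading for 45 min at 37 °C; signal: thallium flux fluorescence slope; measure: glutamate EC50 ratio, untreated over compound-treated; benchmarks: compound-free glutamate curve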

Chain of Metabotropic glutamate receptor 4 (Rattus norvegicus) (P31423 whole entry, looked up): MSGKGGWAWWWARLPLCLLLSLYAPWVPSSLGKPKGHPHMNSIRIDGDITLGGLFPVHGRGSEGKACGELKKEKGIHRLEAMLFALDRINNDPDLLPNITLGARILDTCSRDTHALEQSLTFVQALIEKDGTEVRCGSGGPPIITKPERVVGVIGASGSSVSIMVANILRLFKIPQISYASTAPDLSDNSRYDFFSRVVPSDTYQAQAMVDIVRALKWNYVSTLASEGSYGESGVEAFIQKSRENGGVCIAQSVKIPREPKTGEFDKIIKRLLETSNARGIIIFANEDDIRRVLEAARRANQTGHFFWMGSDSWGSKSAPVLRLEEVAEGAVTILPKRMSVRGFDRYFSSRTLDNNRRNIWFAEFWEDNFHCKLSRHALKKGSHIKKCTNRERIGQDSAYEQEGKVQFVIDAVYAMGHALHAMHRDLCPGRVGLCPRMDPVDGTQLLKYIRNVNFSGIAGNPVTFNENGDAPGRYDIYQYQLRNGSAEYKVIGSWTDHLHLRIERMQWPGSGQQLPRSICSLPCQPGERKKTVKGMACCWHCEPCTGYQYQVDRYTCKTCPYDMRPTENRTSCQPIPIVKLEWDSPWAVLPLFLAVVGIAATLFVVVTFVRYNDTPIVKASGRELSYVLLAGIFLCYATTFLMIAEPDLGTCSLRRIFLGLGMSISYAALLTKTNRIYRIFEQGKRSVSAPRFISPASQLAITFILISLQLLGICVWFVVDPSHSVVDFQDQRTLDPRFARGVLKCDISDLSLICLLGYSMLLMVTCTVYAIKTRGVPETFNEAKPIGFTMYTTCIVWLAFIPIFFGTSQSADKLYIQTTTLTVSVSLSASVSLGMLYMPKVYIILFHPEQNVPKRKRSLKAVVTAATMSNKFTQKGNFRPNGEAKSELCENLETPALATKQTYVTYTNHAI

Regarding `C[C@@H](NC(=O)c1ccc(C#Cc2cccc(F)c2)cn1)C(C)(C)O`, the Emax turned out to be 90% and the fold shift is 0.88 (inactive).
Take `CC1(NC(=O)c2ccc(C#Cc3cccc(F)c3)cn2)COC1`: the Emax came out at 93% and the fold shift is 1 (inactive).
